Experimental data reported in the M2OR odorant receptor database.

Biological target: T1, OR2B3 (Homo sapiens) (UniProt O76000)
T1 sequence (whole entry): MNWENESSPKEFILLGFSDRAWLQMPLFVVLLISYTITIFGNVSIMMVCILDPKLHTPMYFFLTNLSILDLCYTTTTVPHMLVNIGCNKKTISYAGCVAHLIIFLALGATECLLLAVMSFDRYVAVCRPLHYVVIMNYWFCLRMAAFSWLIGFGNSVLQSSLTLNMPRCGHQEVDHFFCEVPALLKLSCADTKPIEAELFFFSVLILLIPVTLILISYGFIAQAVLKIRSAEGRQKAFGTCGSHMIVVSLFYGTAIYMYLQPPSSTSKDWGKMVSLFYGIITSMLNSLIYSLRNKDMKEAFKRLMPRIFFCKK
Conditions: stereoisomer not certain
Procedure, shortened: (§1)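 Each entry records the cell line, G-protein, co-transfected protein and tags used. Methods varied with the source, often transient luciferase assays in mammalian cell lines. A receptor–molecule pair is called responsive (active) if the original authors judged its signal statistically different from baseline and non-responsive (inactive) otherwise.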

SMILES	odorant receptor agonist call
CC(C)=CCCC(C)=CCO	inactive
CCCCCC1C(=O)CCC1CC(=O)OC (configuration not stated)	inactive
CC=CC(=O)C1C(C)=CCCC1(C)C (configuration not stated)	inactive
COc1ccc(C)cc1	inactive
Cc1occc(=O)c1OC(=O)C(C)C	inactive
CC(=O)OCc1ccccc1	inactive
OCc1ccccc1	inactive
CCc1ccc(CC(C)(C)C=O)cc1	inactive
CC(=O)C=CC1=C(C)CCCC1(C)C	active
CC(C)CCCC(C)(C)O	inactive
CCCCCCCCC(OC(C)=O)OC(C)=O	inactive
CC1CC(C)(c2ccccc2)CO1 (configuration not stated)	inactive
CC(C)=CCCC(C)CC=O (configuration not stated)	inactive
CCOC(=O)CC1(C)OCCO1	inactive
CC(CC=O)c1ccc(C(C)(C)C)cc1 (configuration not stated)	inactive
C=CCOC(=O)COCCC(C)C	inactive
Cc1ccc(C(C)C)cc1O	inactive
CC1=CCC2CC1C2(C)C (configuration not stated)	inactive

Biological target: T2, OR2C1 (Homo sapiens) (UniProt O95371)
T2 sequence (whole entry): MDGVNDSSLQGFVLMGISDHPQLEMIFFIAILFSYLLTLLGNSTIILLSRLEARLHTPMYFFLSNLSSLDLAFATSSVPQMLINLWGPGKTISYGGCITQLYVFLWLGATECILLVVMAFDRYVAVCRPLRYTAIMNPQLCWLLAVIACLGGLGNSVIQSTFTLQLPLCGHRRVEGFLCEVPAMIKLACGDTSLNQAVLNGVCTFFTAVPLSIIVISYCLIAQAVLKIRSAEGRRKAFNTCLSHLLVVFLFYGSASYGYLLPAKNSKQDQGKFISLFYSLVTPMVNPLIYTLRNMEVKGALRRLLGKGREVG
Conditions: stereoisomer not certain
Procedure, shortened: as §1

SMILES	odorant receptor agonist call
CC(C)=CCCC(C)=CCO	inactive
CCCCCCC(=O)[O-].[H+]	inactive
CCCCCC1=C(C)CCC1=O	inactive
CCCCCCCC(=O)[O-].[H+]	inactive
CC(=O)OCc1ccccc1	inactive
CCCCOC(=O)C(C)OC(=O)CCC (configuration not stated)	inactive
CCC(=O)O	inactive
CCCCC(C)=O	inactive
CCCCC(=O)CC	inactive
CCC(=O)C(=O)CC	inactive
COc1cc(C(=O)O)ccc1O	inactive
CC(=O)OCC=C(C)C	inactive
CCCCCOC(=O)CCCCC	inactive
CCCCCCO	inactive
